Data taken from article PMC6713505 (Science Advances, 2019).

Experiments:
[1] = system: FL transporter-1 (Blon_0341–0343); format: cell-based, B. infantis JCM 1222^T; details: for change in concentration of each HMO in culture supernatant (consumption): MS554 expressing FL transporter-1, growth on 0.5% (w/v) purified HMO mixture
Summary of the method: (§1)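 The host was B. longum 105-A ΔlnbX ΔgltA carrying pMSK65, which encodes intracellular HMO-degrading exo-glycosidases. It was transformed with the transporter gene cluster or an empty vector. Cultures grew anaerobically at 37°C in MRS-CS with 0.5% (w/v) purified HMO mixture, Lac, 2′-FL, 3-FL, LDFT or LNFP I. OD600 was followed in technical duplicates. Supernatant HMOs were fluorescence-labelled and measured by HPLC against a maltoheptaose internal standard, in technical triplicates; means ± SD.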

[2] = system: FL transporter-2 (Blon_2202–2204); format: cell-based, B. infantis JCM 1222^T; details: for change in concentration of each HMO in culture supernatant (consumption): MS554 expressing FL transporter-2, growth on 0.5% (w/v) purified HMO mixture
Summary of the method: as §1

B. infantis JCM 1222^T = format: cell-based; details: 0.5% (w/v) sugar
Summary of the method: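 B. infantis JCM 1222T wild type and FL transporter mutants were grown anaerobically at 37°C in MRS-CS broth (0.34% w/v sodium ascorbate, 0.02% w/v cysteine-HCl). Each broth carried 0.5% (w/v) of Gal, 2′-FL, 3-FL, LDFT, LNFP I or purified HMO mixture. The HMO mixture was purified from pooled breast milk and contained 2% (w/w) Lac impurity. Growth was followed over time in biological duplicates, reported as means ± SD.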

Row | Compound | change in concentration of each HMO in culture supernatant (consumption) [1] | change in concentration of each HMO in culture supernatant (consumption) [2] | growth on sugar as carbon source ([1]; MS554 expressing FL transporter-1, 0.5% (w/v) sugar, OD600) | growth on sugar as carbon source ([2]; MS554 expressing FL transporter-2, 0.5% (w/v) sugar, OD600) | growth of WT and the four mutants of B. infantis (B. infantis JCM 1222^T)
1 | CC(=O)N[C@H]1[C@H](O[C@H]2[C@@H](O)[C@@H](CO)O[C@@H](O[C@H]3[C@H](O)[C@@H](O)C(O)O[C@@H]3CO)[C@@H]2O)O[C@H](CO)[C@@H](O[C@@H]2O[C@H](CO)[C@H](O)[C@H](O)[C@H]2O)[C@@H]1O (mixture of isomers) [LNnT, lacto-N-neotetraose] | invariant | invariant |  |  | 
2 | OC[C@H]1O[C@@H](O[C@H]2[C@H](O)[C@@H](O)C(O)O[C@@H]2CO)[C@H](O)[C@@H](O)[C@H]1O (mixture of isomers) [Lac, lactose] |  |  | indistinguishable from the control strain | indistinguishable from the control strain | 
3 | O=C[C@H](O)[C@@H](O)[C@@H](O)[C@H](O)CO [Gal, galactose] |  |  |  |  | grew at similar rates
4 | CC(=O)N[C@H]1[C@H](O[C@H]2[C@@H](O)[C@@H](CO)O[C@@H](O[C@@H]([C@H](O[C@@H]3O[C@@H](C)[C@@H](O)[C@@H](O)[C@@H]3O)[C@@H](O)C=O)[C@H](O)CO)[C@@H]2O)O[C@H](CO)[C@@H](O[C@@H]2O[C@@H](C)[C@@H](O)[C@@H](O)[C@@H]2O)[C@@H]1O[C@@H]1O[C@H](CO)[C@H](O)[C@H](O)[C@H]1O [LNDFH II] | invariant | invariant |  |  | 
5 | CC(=O)N[C@H]1[C@H](O[C@H]2[C@@H](O)[C@@H](CO)O[C@@H](O[C@H]3[C@H](O)[C@@H](O)C(O)O[C@@H]3CO)[C@@H]2O)O[C@H](CO)[C@@H](O)[C@@H]1O[C@@H]1O[C@H](CO)[C@H](O)[C@H](O)[C@H]1O (some centres unmarked) [LNT, lacto-N-tetraose] | invariant | invariant |  |  | 
6 | lacto-N-difucohexaose (LNDFH) I [LNDFH I] | invariant | invariant |  |  | 
